Lmaj promast = Leishmania major promastigote growth inhibition, primary screen; Leishmania major promastigotes, resazurin fluorescence viability; inhibition, % at 10 µM; 9% of 200,000 active; in the data active = inhibition above about 50%;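 note: promastigotes grown with compound for 44 hours at 28 °C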
Calb FLC = C. albicans growth inhibition with fluconazole, primary screen, CaCi-2 strain, Alamar Blue fluorescence; 0.57% of 300,000 active; growth inhibition, % (no concentration beside the values); C. albicans CaCi-2 + fluconazole, 48 h;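 active = growth inhibition above about 58% in most replicates, limit read from the data, passing the limit was not always enough; inconclusive = exactly half the replicates above a set limit; inactive = most replicates below a set limit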;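 note: all wells also contain fluconazole at 8 µg/ml as a sub-toxic cotreatment; 0% = median of DMSO wells and 100% = median of geldanamycin control wells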
PolyA inh = polyadenylation inhibitors in yeast reporter cells, primary screen, luminescence, S. cerevisiae | S. cerevisiae SKY197-pL101 polyadenylation reporter, beta-gal luminescence; efflux-impaired pdr1/pdr3 knockout yeast; score 100 = 6 SD above DMSO | activity score, % at 12 µM | 0.02% of 300,000 active | AID 1875, 2009;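 active = lowest replicate activity score at least 50, where 100 means six control SD above control mean; inconclusive = lowest score under 50 but half or more replicates reach 50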;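 note: yeast exposed to compound for 9 h at 30 °C; higher score means more reporter readthrough which indicates perturbed polyadenylation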
NALP1 yeast inh = NALP1 inflammasome inhibitors in reconstituted yeast, colorimetric, S. cerevisiae, triplicate retest. inhibition, % at 10 µM. 0.61% of 280,000 active. S. cerevisiae NALP1/ASC/caspase-1 growth, X-gal OD620, 72 h; in the data active = inhibition mostly above about 24%, no sharp cut-off; inactive = mostly below about 32%
T cruzi inh = inhibitors of intracellular T. cruzi growth, primary screen, luminescence, NIH3T3 host cells; T. cruzi beta-gal in NIH3T3, 90 h; inhibition, % (test concentration not listed); 1.4% of 300,000 active; AID 1885, 2009;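 active = mean inhibition across valid replicates above about 55%, limit read from the data; inconclusive = mean below that limit but half or more replicates reach it; inactive = mean below it, under half of replicates reach it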;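 note: signal also drops with host cell toxicity which is not excluded here; 0% = plate median of DMSO wells and 100% = zero luminescence signal; higher percent means less beta-gal luminescence so fewer parasites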
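Test system: β-gal T. cruzi (Tulahuen C4) inside NIH/3T3 cells / Quantity: 5,000 cells/well / Measured by: luminescence from GalScreen with 0.05% NP40, read after 60 min / Medium: DMEM plus 2% FBS / Measure: parasite load inhibition, % / Reagent: Tulahuen C4 trypomastigotes, 5000/well / Schedule: co-culture of at least 90 h after 3 h attachment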
NLRP3 yeast inh = NALP3 inflammasome inhibitors in reconstituted yeast, primary screen, luminescence, uHTS; Yeast reconstituted NLRP3/ASC/caspase-1, beta-gal luminescence, 24 h; AID 2825, 2010; inhibition, % at 10 µM; 0.39% of 330,000 active;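 active = inhibition of 50% or more; inactive = inhibition below 50%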;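 note: plate controls were induced DMSO wells for no effect and uninduced yeast grown without galactose for full effect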
Starred values were filed as active, the others as inactive; ? = inconclusive; / = no result given. The sample as a whole holds a higher share of hits than the screen did.

SMILES	Lmaj promast	Calb FLC	PolyA inh	NALP1 yeast inh	T cruzi inh	NLRP3 yeast inh
Cc1cccc(NC(=O)c2ccc3nc(N4CCOCC4)sc3c2)c1C	/	10.3	-1.2	8.1	4.9	14.1
COCCn1nnnc1C(c1cccs1)N1CCN(c2cc(C)ccc2C)CC1 (configuration not stated)	-3.4	9.6	-9.1	-7.7	9.6	14.7
CCC(C(=O)c1ccc(O)cc1)c1ccccc1 (configuration not stated)	-7.0	40.8	-16.4	-0.5	-2.1	-65.9
CCN(CC)CCCN1C(=O)CSC1c1ccc2c(c1)OCO2 (configuration not stated)	12.0	2.7	14.4	-8.6	7.9	12.1
COc1cccc(CNC(=O)CCC2CCCN(C(=O)c3ccc(OC)o3)C2)c1 (configuration not stated)	-6.0	5.1	18.8	0.5	6.1	-7.7
O=C1[C@@H]2Cc3c([nH]c4ccccc34)[C@@H](c3ccccc3)N2C(=O)[C@@H]2Cc3c([nH]c4ccccc34)[C@@H](c3ccccc3)N12	75.7*	/	/	13.6	/	/
CC(C)C(=O)Nc1ccc(C(=O)c2ccccc2)cc1	99.0*	-33.9	-19.5	12.7	1.3	31.6
CCOC(=O)c1cncc(O)c1	/	1.0	-0.3	7.4	-4.3	1.0
O=C1/C(=C/c2ccco2)SC(=S)N1C1CCS(=O)(=O)C1 (configuration not stated)	93.2*	79.4	-2.9	21.9	21.0	26.4
Oc1c(N=Nc2ccccn2)ccc2ccccc12	100.2*	-2.5	-12.9	7.9	72.6*	19.6
CCOC(=O)c1sc(NC(=O)CCN2CCN(C)CC2)c(C(=O)OCC)c1C	100.3*	-14.1	-4.7	19.1	10.6	5.0
COCCNC(=O)C(c1ccc(C)o1)N(CCOC)C(=O)Cn1nnc2ccccc21 (configuration not stated)	-3.5	81.6*	-1.0	-3.4	-0.6	-2.5
CCc1cccc2c(C(=O)COC(=O)c3ccc([N+](=O)[O-])s3)c[nH]c12	100.4*	9.4	-102.2	100.7	64.4*	46.9
Clc1ccc(OCc2nnc(SCCN3CCCCC3)n2Cc2ccco2)cc1	100.5*	23.9	-5.3	11.5	16.8	7.8
COc1ccc(S(=O)(=O)N2CCCCCC2)cc1C(=O)Nc1cc(C)ccn1	/	/	/	/	/	8.8
Cc1c(C(=O)OCC(=O)N(C)C2CCS(=O)(=O)C2)oc2ccc(Br)cc12 (configuration not stated)	/	0.3	3.7	0.5	-15.8	14.8
Cc1cccc(OCCc2nnc(N)s2)c1C	1.7	-10.6	2.2	18.5	-11.1	4.6
COc1ccc(COc2cc(-c3cccc(OC)c3)nc3ccc(NC(=O)c4ccc(C)cc4)cc23)cc1	32.2	-8.9	-6.8	41.0	23.1	16.1
CCCCn1c(N)c(C(=S)NC(=O)CC(C)(C)C)c(=O)n(C)c1=O	1.5	38.6	-16.8	10.6	8.2	1.1
Cc1ccc2c(c1)Oc1ccc([N+](=O)[O-])cc1C(=O)N2	-4.0	3.0	-2.8	10.0	-18.5	21.8
COc1ccccc1N1CCN(C(=O)CN2C(=O)c3ccccc3C2=O)CC1	-8.5	-1.3	16.9	-3.5	-6.3	28.3
CCCCOc1ccc(/C=N/Nc2cc(N3CCOCC3)nc(C)n2)cc1	/	32.8	-5.4	13.0	56.5*	28.5
Cc1cc(S(=O)(=O)NCCN(C)C)c(C)s1	-1.3	-22.8	15.5	31.4	-1.7	8.2
CCOC(=O)c1sc2nc(C)nc(SCC(=O)NC(C)CCc3ccccc3)c2c1C (configuration not stated)	95.9*	12.4	-7.9	33.4	-3.5	4.4

Bioassay records (PubChem)
